Source: ChEMBL document CHEMBL4330127, “Discovery of Novel Pyruvate Dehydrogenase Kinase 4 Inhibitors for Potential Oral Treatment of Metabolic Diseases” (J Med Chem, 2019)
Calls of active or inactive are those of the source. The rule behind the calls is not given here.

Key:
L929 = test: Cytotoxicity against mouse L929 cells; format: cell-based
RKO [1] = test: Cell cycle arrest in human RKO cells assessed as accumulation at S phase at 50 uM after 24 hrs propidium iodide staining based flow cytometry (reference value: 19.2%); format: functional
HCT-116 [2] = test: Antiproliferative activity against human HCT116 cells up to 50 uM up to 72 hrs by CCK8 assay; format: functional, cell-based
Summary of the method: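 HCT116 and RKO cells were treated with compound alone or with oxaliplatin and grown for 0–72 h. Viability was read by CCK-8 colorimetry at 450 nm.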

Cytochrome P450 2D6 = Cytochrome P450 2D6 (Homo sapiens, UniProt P10635); test: Inhibition of CYP2D6 in human liver microsomes assessed as reduction in dextromethorphan O-demethylation by tandem mass spectrometry analysis; format: ADME
Summary of the method: (§1)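 Pooled human liver microsomes incubated with compound at 0–50 μM final; CYP probe activities (phenacetin O-deethylation for 1A2, tolbutamide 4-hydroxylation for 2C9, omeprazole hydroxylation for 2C19, dextromethorphan O-demethylation for 2D6) run as a cocktail incubation and quantified by tandem MS; duplicates; IC50 derived.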

Mus musculus = test: Antidiabetic activity in high-fat diet induced obese C57BL/6J mouse assessed as reduction in blood glucose level at 100 mg/kg, po administered for 1 week starting from week 4 post high fat diet followed by glucose challenge and measured up to 120 mins by IPGTT; format: functional, organism-based
Summary of the method: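 Eight-week-old C57BL/6J mice were fed a high-fat diet (60% kcal fat, 0.5% cholesterol, 10% fructose) for 4 weeks. From week 4 they were dosed orally for 1 week (n = 6 per group), with sitagliptin 10 mg/kg as comparator. An intraperitoneal glucose tolerance test (1.5 g/kg glucose) followed, and the area under the curve was calculated.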

Cytochrome P450 2C9 = Cytochrome P450 2C9 (Homo sapiens, UniProt P11712); test: Inhibition of CYP2C9 in human liver microsomes assessed as reduction in tolbutamide 4-hydroxylation by tandem mass spectrometry analysis; format: ADME; summary of the method: as §1
[3] = target: UDP-glucuronosyltransferase 1A4 (Homo sapiens, UniProt P22310); test: Inhibition of UGT1A4 in human liver microsomes assessed as reduction in trifluoperazine N-glucuronidation by tandem mass spectrometry analysis; format: ADME
Summary of the method: (§2)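 Pooled human liver microsomes; test compound at final 0–50 μM in a cocktail incubation with probe substrates: midazolam 1′-hydroxylation (CYP3A), SN-38 glucuronidation (UGT1A1), trifluoperazine N-glucuronidation (UGT1A4), mycophenolic acid glucuronidation (UGT1A9), naloxone 3-glucuronidation (UGT2B7). Metabolites measured by tandem MS; IC50 determined; duplicate.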

[4] = target: T1, [Pyruvate dehydrogenase (acetyl-transferring)] kinase isozyme 4, mitochondrial (Homo sapiens, UniProt Q16654); test: Inhibition of PDK4 in HEK293T cells assessed as reduction in PDHE1alpha phosphorylation at Ser-232 residue by measuring phosphorylated PDHE1alpha level at 10 uM after 24 hrs by Western blot analysis; format: cell-based
Summary of the method: (§3)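 HEK293T cells grown in high-glucose DMEM with 10% FBS at 37 °C, 5% CO2. Medium renewed after 24 h, then cells exposed to compound for 24 h and lysed. 20 μg protein per lane Western blotted with antibodies to phospho-PDHE1α Ser232, Ser293 and Ser300 and to total PDHE1α. Band intensity quantified relative to control; triplicate.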

CHO-K1 = test: Cytotoxicity against CHOK1 cells; format: cell-based; settings: Cricetulus griseus
HCT-116 [5] = test: Induction of apoptosis in human HCT116 cells assessed as live cells at 25 uM after 24 hrs by Annexin V/propidium iodide staining based flow cytometry (reference value: 84.4%); format: functional
HCT-116 [6] = test: Cell cycle arrest in human HCT116 cells assessed as accumulation at G1/G0 phase at 25 uM after 24 hrs propidium iodide staining based flow cytometry (reference value: 42%); format: functional
Summary of the method: (§4)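 HCT116 and RKO cells were treated with compound alone or with oxaliplatin for 24 h before harvest. Cells were stained with propidium iodide, and DNA content was analysed by flow cytometry. Cell-cycle phase populations, including sub-G1, are given as percentages.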

RKO [7] = test: Cell cycle arrest in human RKO cells assessed as accumulation at G1/G0 phase at 25 uM after 24 hrs in presence of oxaliplatin propidium iodide staining based flow cytometry (reference value: 44.3%); format: functional; summary of the method: as §4
RKO [8] = test: Induction of apoptosis in human RKO cells assessed as early apoptotic cells at 25 uM after 24 hrs by Annexin V/propidium iodide staining based flow cytometry (reference value: 9.62%); format: functional
HCT-116 [9] = test: Induction of apoptosis in human HCT116 cells assessed as live cells at 25 uM after 24 hrs in presence of oxaliplatin by Annexin V/propidium iodide staining based flow cytometry (reference value: 57.3%); format: functional
HCT-116 [10] = test: Induction of apoptosis in human HCT116 cells assessed as late apoptotic cells at 50 uM after 24 hrs by Annexin V/propidium iodide staining based flow cytometry (reference value: 8.36%); format: functional
HCT-116 [11] = test: Cell cycle arrest in human HCT116 cells assessed as accumulation at S phase at 50 uM after 24 hrs propidium iodide staining based flow cytometry (reference value: 18%); format: functional; summary of the method: as §4
HCT-116 [12] = test: Induction of apoptosis in human HCT116 cells assessed as late apoptotic cells at 25 uM after 24 hrs by Annexin V/propidium iodide staining based flow cytometry (reference value: 8.36%); format: functional
HCT-116 [13] = test: Induction of apoptosis in human HCT116 cells assessed as live cells at 50 uM after 24 hrs by Annexin V/propidium iodide staining based flow cytometry (reference value: 84.4%); format: functional
[14] = target: T1, [Pyruvate dehydrogenase (acetyl-transferring)] kinase isozyme 4, mitochondrial; test: Inhibition of PDK4 in HEK293T cells assessed as reduction in PDHE1alpha phosphorylation at Ser-300 residue by measuring phosphorylated PDHE1alpha level at 10 uM after 24 hrs by Western blot analysis; format: cell-based; summary of the method: as §3
RKO [15] = test: Cell cycle arrest in human RKO cells assessed as accumulation at sub-G1 phase at 25 uM after 24 hrs propidium iodide staining based flow cytometry (reference value: 17.6%); format: functional
RKO [16] = test: Induction of apoptosis in human RKO cells assessed as necrotic cells at 25 uM after 24 hrs by Annexin V/propidium iodide staining based flow cytometry (reference value: 0.56%); format: functional
RKO [17] = test: Cell cycle arrest in human RKO cells assessed as accumulation at G2/M phase at 10 uM after 24 hrs propidium iodide staining based flow cytometry (reference value: 23.3%); format: functional; summary of the method: as §4
HCT-116 [18] = test: Induction of apoptosis in human HCT116 cells assessed as early apoptotic cells at 50 uM after 24 hrs by Annexin V/propidium iodide staining based flow cytometry (reference value: 4.36%); format: functional
HCT-116 [19] = test: Induction of apoptosis in human HCT116 cells assessed as necrotic cells at 50 uM after 24 hrs by Annexin V/propidium iodide staining based flow cytometry (reference value: 2.92%); format: functional
HCT-116 [20] = test: Induction of apoptosis in human HCT116 cells assessed as early apoptotic cells at 25 uM after 24 hrs by Annexin V/propidium iodide staining based flow cytometry (reference value: 4.36%); format: functional
CYP3A = CYP3A (Homo sapiens, UniProt P08684+P20815+P24462+Q9HB55); test: Inhibition of CYP3A in human liver microsomes assessed as reduction in midazolam 1'-hydroxylation by tandem mass spectrometry analysis; format: ADME; settings: probe midazolam (1'-hydroxylation); summary of the method: as §2
RKO [21] = test: Induction of apoptosis in human RKO cells assessed as necrotic cells at 10 uM after 24 hrs by Annexin V/propidium iodide staining based flow cytometry (reference value: 0.56%); format: functional

T1 sequence (Q16654 whole entry, looked up): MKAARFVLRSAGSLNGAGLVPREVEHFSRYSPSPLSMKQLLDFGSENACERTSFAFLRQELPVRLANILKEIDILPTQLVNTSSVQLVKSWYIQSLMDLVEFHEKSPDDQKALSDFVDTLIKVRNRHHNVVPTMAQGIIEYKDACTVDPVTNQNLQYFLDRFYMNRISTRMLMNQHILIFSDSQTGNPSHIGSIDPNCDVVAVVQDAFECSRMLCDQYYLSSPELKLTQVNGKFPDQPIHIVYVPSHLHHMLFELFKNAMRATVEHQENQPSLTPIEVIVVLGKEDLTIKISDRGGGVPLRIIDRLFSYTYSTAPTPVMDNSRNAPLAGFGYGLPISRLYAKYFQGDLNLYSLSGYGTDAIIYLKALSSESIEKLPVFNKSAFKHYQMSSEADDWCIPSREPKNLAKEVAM
Chain of Cytochrome P450 2C9 (P11712 whole entry): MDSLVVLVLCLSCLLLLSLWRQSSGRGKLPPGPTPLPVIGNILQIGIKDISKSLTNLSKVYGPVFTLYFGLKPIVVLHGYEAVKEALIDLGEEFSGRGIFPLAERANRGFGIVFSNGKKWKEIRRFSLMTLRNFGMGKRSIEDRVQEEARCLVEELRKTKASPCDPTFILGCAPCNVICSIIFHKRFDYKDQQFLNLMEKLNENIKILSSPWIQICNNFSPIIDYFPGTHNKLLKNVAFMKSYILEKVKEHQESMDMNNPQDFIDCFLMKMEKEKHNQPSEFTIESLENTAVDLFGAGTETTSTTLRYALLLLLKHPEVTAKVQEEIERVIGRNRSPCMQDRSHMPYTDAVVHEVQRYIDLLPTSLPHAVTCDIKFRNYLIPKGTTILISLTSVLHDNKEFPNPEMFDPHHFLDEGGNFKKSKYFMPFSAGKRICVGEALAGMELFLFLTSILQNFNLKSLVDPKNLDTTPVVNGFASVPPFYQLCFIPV
Chain of UDP-glucuronosyltransferase 1A4 (P22310 whole entry): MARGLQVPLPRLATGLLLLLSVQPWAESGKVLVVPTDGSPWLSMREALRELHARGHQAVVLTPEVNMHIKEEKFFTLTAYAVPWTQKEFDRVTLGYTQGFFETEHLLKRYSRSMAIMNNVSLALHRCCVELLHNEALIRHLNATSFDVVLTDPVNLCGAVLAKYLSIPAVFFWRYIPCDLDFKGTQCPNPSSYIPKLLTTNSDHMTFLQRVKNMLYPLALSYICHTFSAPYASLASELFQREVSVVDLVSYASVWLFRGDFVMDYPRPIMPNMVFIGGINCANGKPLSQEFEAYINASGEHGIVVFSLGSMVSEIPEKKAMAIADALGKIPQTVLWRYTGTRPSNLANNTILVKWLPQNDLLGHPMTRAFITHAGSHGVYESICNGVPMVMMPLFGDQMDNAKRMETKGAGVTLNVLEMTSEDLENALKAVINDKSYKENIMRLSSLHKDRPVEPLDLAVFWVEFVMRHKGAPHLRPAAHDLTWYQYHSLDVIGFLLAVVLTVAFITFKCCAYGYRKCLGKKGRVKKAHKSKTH
Chain of Cytochrome P450 2D6 (P10635 whole entry): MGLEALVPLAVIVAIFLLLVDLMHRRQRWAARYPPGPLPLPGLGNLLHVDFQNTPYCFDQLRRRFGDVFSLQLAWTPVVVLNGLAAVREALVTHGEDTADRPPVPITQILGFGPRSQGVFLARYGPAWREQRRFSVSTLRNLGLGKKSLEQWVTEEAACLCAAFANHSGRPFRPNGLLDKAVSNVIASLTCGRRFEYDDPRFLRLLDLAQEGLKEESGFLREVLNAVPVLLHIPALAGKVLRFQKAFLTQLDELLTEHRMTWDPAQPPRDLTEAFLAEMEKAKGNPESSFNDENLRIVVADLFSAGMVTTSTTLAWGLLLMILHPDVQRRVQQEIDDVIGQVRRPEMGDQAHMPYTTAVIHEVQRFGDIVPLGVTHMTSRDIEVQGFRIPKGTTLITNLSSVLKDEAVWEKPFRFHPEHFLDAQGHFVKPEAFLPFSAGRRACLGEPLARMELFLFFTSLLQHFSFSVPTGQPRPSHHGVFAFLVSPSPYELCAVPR

## Cl.O=C1c2ccccc2C(=O)c2c1cccc2-c1cnn(C2CCNCC2)c1
L929
  IC50: 35.8 µM
RKO [1]
  Activity: 2.7%
HCT-116 [2]
  Activity: Active
Cytochrome P450 2D6
  IC50: > 50 µM
Mus musculus
  Activity: Active
Cytochrome P450 2C9
  IC50: > 50 µM
[3]
  IC50: > 50 µM
[4]
  fold change (FC): 0.04
CHO-K1
  IC50: 36 µM
HCT-116 [5]
  Activity: 49.4%
HCT-116 [6]
  Activity: 19%
RKO [7]
  Activity: 8.2%
RKO [8]
  Activity: 19.3%
HCT-116 [9]
  Activity: 44.6%
HCT-116 [10]
  Activity: 54.5%
HCT-116 [11]
  Activity: 5.3%
HCT-116 [12]
  Activity: 23.9%
HCT-116 [13]
  Activity: 21.2%
[14]
  fold change (FC): 0.26
RKO [15]
  Activity: 58.7%
RKO [16]
  Activity: 4.61%
RKO [17]
  Activity: 18.1%
HCT-116 [18]
  Activity: 4.1%
HCT-116 [19]
  Activity: 20.2%
HCT-116 [20]
  Activity: 7.1%
CYP3A
  IC50: 36.6 µM
RKO [21]
  Activity: 0.89%
